Consider twelve compounds from ChEMBL document CHEMBL4145451, “1,3,5-triazaspiro[5.5]undeca-2,4-dienes as selective Mycobacterium tuberculosis dihydrofolate reductase inhibitors with potent whole cell activity” (Eur J Med Chem, 2018).

The target of series [1] is T1, Dihydrofolate reductase (Mycobacterium tuberculosis, UniProt P9WNX1).
T1 sequence (P9WNX1 whole entry): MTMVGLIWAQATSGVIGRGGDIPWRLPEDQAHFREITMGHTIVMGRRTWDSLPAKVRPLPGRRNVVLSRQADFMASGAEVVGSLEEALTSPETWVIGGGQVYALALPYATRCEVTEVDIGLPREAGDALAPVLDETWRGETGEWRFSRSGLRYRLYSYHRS
In words: Inhibition of Mycobacterium tuberculosis H37Rv DHFR expressed in Escherichia coli assessed as reduction in consumption of NADPH using DHF as substrate by fluorescence method.

The subject of series [2] is Mycobacterium tuberculosis. Description: Antimycobacterial activity against Mycobacterium tuberculosis H37Rv infected in human THP1 cells after 5 days by Steady-Glo luminescence assay. In kind it is functional. The following applies: 120 h.
For series [3], the target named is T2, Dihydrofolate reductase (Homo sapiens, UniProt P00374).
T2 sequence (P00374 whole entry): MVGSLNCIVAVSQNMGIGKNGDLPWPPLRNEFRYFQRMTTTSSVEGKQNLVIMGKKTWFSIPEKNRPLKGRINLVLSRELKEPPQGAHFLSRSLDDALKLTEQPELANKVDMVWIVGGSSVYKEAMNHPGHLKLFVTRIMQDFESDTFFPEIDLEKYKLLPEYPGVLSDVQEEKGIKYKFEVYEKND
In words: Inhibition of human DHFR assessed as reduction in consumption of NADPH using DHF as substrate by fluorescence method.

In series [4] the target is T2, Dihydrofolate reductase. Description: Inhibition of human DHFR.
The subject of the next series is A549. In words: Cytotoxicity against human A549 cells. Format: cell-based.
Series [5] addresses T2, Dihydrofolate reductase. Description: Inhibition of recombinant human DHFR assessed as reduction in consumption of NADPH using DHF as substrate measured every 30 secs over 6 mins by spectrophotometric method.
Series [6] is described as follows: Intrinsic clearance in male rat liver microsomes at 3 uM preincubated for 5 mins followed by NADPH addition measured up to 45 mins by LC-MS/MS analysis. In kind it is ADME, microsome. The following applies: read-out: CLH. The method in brief: (§1)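 Compound (final 3 µM) was incubated with male or female rat liver microsomes (0.3 mg protein/mL) in 0.1 M phosphate pH 7.4. After a 5 min pre-incubation at 37 °C, NADPH (final 1 mM) was added to start the reaction. Samples were taken at 0, 5, 10, 15, 30 and 45 min and the remaining compound was quantified by LC-MS.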

A short description of series [7]: Selectivity index, ratio of IC50 for inhibition of recombinant human DHFR to IC50 for inhibition of Mycobacterium tuberculosis His-tagged DHFR. The procedure, abridged:
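Spectrophotometric DHFR assay at room temperature in 0.15 M potassium phosphate, pH 7, with 50 µM DHF, 60 µM NADPH and 1.5 × 10^-3 units recombinant human DHFR or 0.3 ng/mL recombinant Mtb DHFR, plus serial inhibitor concentrations in DMSO. NADPH use is followed at 340 nm every 30 s for 6 min. Slope versus uninhibited gives % inhibition, and IC50 comes from log-dose curves. SI = human IC50 / Mtb IC50.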

Series [8] addresses T1, Dihydrofolate reductase. Description: Inhibition of Mycobacterium tuberculosis His-tagged DHFR assessed as reduction in consumption of NADPH using DHF as substrate measured every 30 secs over 6 mins by spectrophotometric method.
The nature of series [9]: Half life in male rat liver microsomes at 3 uM preincubated for 5 mins followed by NADPH addition measured up to 45 mins by LC-MS/MS analysis. Format: ADME, microsome. The method in brief:
as §1

Series [10] is described as follows: Selectivity index, ratio of CC50 for cytotoxicity against human HepG2 cells to MIC90 for antimycobacterial activity against Mycobacterium tuberculosis H37Rv. The following applies: HepG2 cells versus Mycobacterium tuberculosis H37Rv, read-out: Selectivity Index. In kind it is toxicity, cell-based. The procedure, abridged:
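H37Rv grown to mid-log (OD600 0.4–0.6), 5 × 10^5 CFU/mL, in supplemented 7H9 with 2-fold compound dilutions (DMSO), 10 days at 37 °C shaken. MIC90 is the lowest concentration giving 90% inhibition by OD600. HepG2 cells in DMEM/10% FBS are exposed to 2-fold dilutions, and CC50 (50% viability loss) is read by MTS absorbance at 490 nm. SI = CC50/MIC90. Means of 3 independent experiments.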

Series [11] in a line: Cytotoxicity against human HepG2 cells assessed as reduction in cell viability by MTS assay. In kind it is cell-based. The procedure, abridged:
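HepG2 cells were grown in DMEM with 10% heat-inactivated FBS at 37 °C and 5% CO2, then exposed to 2-fold serially diluted compound. Viability was read by MTS absorbance at 490 nm. CC50 is the concentration giving a 50% viability drop, taken from the absorbance-versus-concentration plot. Triton X-100 was the positive control. Means of 3 independent experiments.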

In series [12] the test system is Mycobacterium tuberculosis. Description: Antimycobacterial activity against Mycobacterium tuberculosis H37Rv after 10 days by broth dilution method. Format: functional. Conditions: 240 h. The procedure, abridged: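 Broth microdilution. Mid-log cultures (OD600 0.4–0.6) were diluted and added to 2-fold serial compound dilutions in DMSO, giving a final 5 × 10^5 CFU/mL in 7H9-albumin-dextrose-catalase-glycerol-Tween 80. Plates were sealed and incubated at 37 °C for 10 days with shaking at 80 rpm. OD600 was read; MIC50 and MIC90 are the lowest concentrations giving 50% and 90% growth inhibition. Rifampicin and DMSO served as controls. Means of 3 independent experiments.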
(Dilution methods test growth across graded concentrations, often in twofold steps.)

A short description of series [13]: Intrinsic clearance in female rat liver microsomes at 3 uM preincubated for 5 mins followed by NADPH addition measured up to 45 mins by LC-MS/MS analysis. In kind it is ADME, microsome. The following applies: read-out: CLH. The method in brief:
as §1
(Microsomes from liver hold many membrane-bound enzymes, among them those of drug oxidation.)

A short description of series [14]: Aqueous solubility of compound in pH 7.4 solution after 90 mins by UV method. Format: physicochemical. Conditions: aqueous solution pH 7.4, pH 7.4. The method in brief: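 Compound was diluted from a 10 mM DMSO stock to final 3.13–100 µM in 45 mM ethanolamine/potassium dihydrogen phosphate/potassium acetate buffer, pH 7.4. After 90 min at room temperature the solution was filtered and diluted with acetonitrile and buffer. Absorbance was read at 330 nm.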

Series [15] is described as follows: Hemolytic activity in human RBC after 24 hrs. Format: ADME, cell-based, Erythrocyte. Conditions: red blood cells (erythrocytes), read-out: LC50. The method in brief: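 Red blood cells were PBS-washed and resuspended at 10^6/mL, then incubated 24 h with compound. After centrifugation at 1000 g for 10 min, supernatant absorbance was read at 540 nm. PBS served as the negative control and 0.1% Triton X-100 as the positive control. Reported as LC50.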

The nature of series [16]: Half life in female rat liver microsomes at 3 uM preincubated for 5 mins followed by NADPH addition measured up to 45 mins by LC-MS/MS analysis. Format: ADME, microsome. The method in brief:
as §1

The test system of series [17] is Mycobacterium tuberculosis. In words: Antimycobacterial activity against GFP-fused Mycobacterium tuberculosis H37Rv after 7 days BacTiter-Glo assay. In kind it is functional. Conditions: 168 h.
Series [18] deals with T1, Dihydrofolate reductase. In words: Inhibition of Mycobacterium tuberculosis H37Rv DHFR expressed in Escherichia coli BL21(DE3) assessed as reduction in consumption of NADPH using DHF as substrate preincubated for 1 min followed by DHF addition and measured for 2 mins by spectrophotometric method.
Series [19] is described as follows: Cytotoxicity against African green monkey Vero cells by MTT assay. Format: cell-based. The following applies: chlorocebus sabaeus. Background: Tetrazolium assays rely on reduction of a dye to a coloured formazan, in cell work by metabolically active cells.
The subject of series [20] is Mycobacterium tuberculosis. In words: Antimycobacterial activity against Mycobacterium tuberculosis H37Rv by resazurin dye based two-fold dilution assay. Format: functional.
Series [21] has as its target T1, Dihydrofolate reductase. Description: Inhibition of Mycobacterium tuberculosis H37Rv DHFR assessed as reduction in consumption of NADPH using DHF as substrate incubated for 3 mins measured for 2 mins by spectrophotometric method.
Series [22] concerns the target T2, Dihydrofolate reductase. In words: Inhibition of human DHFR assessed as reduction in consumption of NADPH using DHF as substrate incubated for 3 mins measured for 2 mins by spectrophotometric method.

≈ marks a conversion by molar mass, not a printed value.

In the case of `COc1ccc(-c2nc3c(N)nc(N)nc3nc2C(C)C)cc1`, the figures for the IC50 at Dihydrofolate reductase [1] and on Dihydrofolate reductase [3] were 0.0545 µM and 0.382 µM, respectively. In series [2], the MIC90 turned out to be 2.9 µM (≈ 0.9 µg/mL).
Regarding `NC1=NC2(CCCCC2)N(Cc2ccc(Cl)cc2)C(N)=N1`, the IC50 on Dihydrofolate reductase [4] and in the series with A549 was above 100 µM in each case.
Turning to `Cc1c(Cc2ccccc2Br)cnc2nc(N)nc(N)c12`, the IC50 was 0.0082 µM at Dihydrofolate reductase [1] and 0.0076 µM on Dihydrofolate reductase [3]. The compound further returned an MIC90 in series [2] of 1.3 µM (≈ 0.447 µg/mL).
In the case of `Cl.NC1=NC2(CCCCC2)N(c2ccc(OCc3cn(CCCOc4ccc5ccc(=O)oc5c4)nn3)cc2)C(N)=N1`, the figures for the IC50 at Dihydrofolate reductase [5] and on Dihydrofolate reductase [8] were 12 µM and 1.34 µM, respectively. For the same compound, the microsomal CLint at 3 µM in series [6] was 27.8 µL/min/mg; in [13], 8.6 µL/min/mg. Also, in series [7], the Ratio IC50 was found to be 8.95. For the same compound, the half-life at 3 µM came out at 1.39 h in [9] and 4.51 h in series [16]. Moreover, the selectivity ratio in series [10] is above 4000. In addition, the CC50 in series [11] is above 100 µM. In series [12], the MIC50 came out at 0.01 µM. This compound registered an MIC90 in series [12] of 0.025 µM. In [14], this compound displayed a solubility at 1.5 h above 100 µM. Besides, the HC50 at 24 h in series [15] is above 100 µM.
In turn, `COC(=O)CC[C@H](NC(=O)c1ccc(N(C)Cc2cnc3nc(N)nc(N)c3n2)cc1)C(=O)OC` came in with an MIC90 in [17] of 0.2 to 0.4 µM (≈ 0.0965 to 0.193 µg/mL). Besides, the IC50 on Dihydrofolate reductase [18] was 0.05 µM.
The compound `Nc1nc(N)nc(-c2ccc(OCc3cccc(Cl)c3)cc2)n1` registered a CC50 in [19] of 387 µM. In series [20], this compound yielded an MIC of 1.57 µM (≈ 0.515 µg/mL). Also, the half-inhibitory concentration (IC50) on Dihydrofolate reductase [21] is 5.62 µM; at Dihydrofolate reductase [22], 72.5 µM.
In the case of `Nc1nc(N)nc(-c2ccc(OCc3ccc(Cl)cc3)cc2)n1`, it took 333 µM to reach half-maximal cytotoxicity in series [19] (CC50). The compound further returned an MIC in series [20] of 1.76 µM (≈ 0.577 µg/mL). Moreover, the IC50 on Dihydrofolate reductase [21] amounted to 5.17 µM; at Dihydrofolate reductase [22], 83.3 µM.
For the compound `Cl.NC1=NC2(CCCCC2)N(c2ccc(OCc3cn(CCCc4ccccc4)nn3)cc2)C(N)=N1`, the concentration for half-maximal inhibition (IC50) at Dihydrofolate reductase [5] was 3.67 µM; on Dihydrofolate reductase [8], 5.82 µM. Further, the Ratio IC50 in [7] amounted to 0.63.
Consider `Cl.NC1=NC2(CCCCC2)N(c2ccc(OCc3cn(CCCCOc4ccc5ccc(=O)oc5c4)nn3)cc2)C(N)=N1`, for which the values for the IC50 on Dihydrofolate reductase [5] and at Dihydrofolate reductase [8] were 15.3 µM and 0.82 µM, respectively. In addition, the results for the microsomal CLint at 3 µM in series [6] and in [13] were 39.2 µL/min/mg and 20.4 µL/min/mg, respectively. Moreover, in series [7], the Ratio IC50 worked out at 18.7. Also, the values for the half-life at 3 µM in [9] and in series [16] were 0.983 h and 1.89 h, respectively. Besides, the selectivity ratio in series [10] was above 4000. Besides, in series [11], the CC50 was above 100 µM. The same compound registered an MIC50 in series [12] of 0.01 µM. This compound displayed an MIC90 in series [12] of 0.025 µM. For the same compound, the concentration in solution in series [14] (solubility at 1.5 h) came to 95.8 µM. The HC50 at 24 h in series [15] was above 100 µM.
As to `Cl.NC1=NC2(CCCCC2)N(Cc2cn(CCCCCOc3ccc4oc(=O)ccc4c3)nn2)C(N)=N1`, on Dihydrofolate reductase [8], the IC50 was above 100 µM.
As to `N#Cc1ccc(Cn2ccc3c4c(N)nc(N)nc4ccc32)cc1`, the IC50 on Dihydrofolate reductase [1] turned out to be 0.0101 µM; at Dihydrofolate reductase [3] it was 0.0068 µM. For the same compound, the MIC90 in series [2] came to 0.5 µM (≈ 0.157 µg/mL).
Compound `CCOC(=O)CC[C@H](NC(=O)c1ccc(N(C)Cc2cnc3nc(N)nc(N)c3n2)cc1)C(=O)OCC` gave an MIC90 in series [17] of 0.6 µM (≈ 0.306 µg/mL). The IC50 at Dihydrofolate reductase [18] came to 0.03 µM.

The IC50 is the concentration that inhibits the measured activity by half. A word on the MIC90: it is an inhibitory concentration at the 90% level, which refers to growth in some studies and to a panel of isolates in others. As usually defined, the half-life is the time needed for the level to fall by half in the phase considered. What is called CC50 is the concentration that lowers cell viability or growth by half. By MIC50 is commonly meant an inhibitory concentration at the 50% level, which refers to growth in some studies and to a panel of isolates in others. What is called solubility is the concentration that dissolves in the medium under given conditions. As a reminder, the MIC is the lowest concentration found to suppress growth.
